Where “and” joins values, the source holds several entries; their conditions need not be identical. Identical values can stand only once. A value given as a limit tells only on which side of the number the result lay.

Assay [1] has as its target human mu-opioid receptor (hMOR) (Homo sapiens, UniProt P35372). Description: G protein BRET functional assay at hMOR. The following applies: for maximal efficacy (Emax) relative to DAMGO: G protein BRET, agonist mode; for EC50: read-out: EC50 ± SEM (agonist activity), G protein BRET, HEK cells, mean ± SEM, n ≥ 3. Type of assay: cell-based. (In general: Bioluminescence resonance energy transfer reports proximity on the nanometre scale.)

The next assay has as its system rodent opioid receptors. The assay can be described thus: G protein BRET functional assays using rodent opioid receptors. The following applies: rodent receptors (mouse or rat). It is filed as cell-based.
Assay [2] concerns the target T1, hDOR (Homo sapiens, UniProt P41143). Description: Radioligand binding at hDOR. The settings on record: read-out: Ki ± SEM, n ≥ 3.
Assay [3] has as its target T2, hKOR (Homo sapiens, UniProt P41145). Description: G protein BRET functional assay at hKOR. The following applies: for agonist activity: concentrations up to 100 µM; for IC50: read-out: IC50 ± SEM (antagonist activity), inhibition of a reference agonist (U-50,488). Type of assay: cell-based. In short, it runs like this: (§1)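 HEK cells expressing the human receptor, co-transfected with Gα fused to an RLuc8 donor and Gγ fused to an mVenus acceptor. Receptor activation separates the G protein subunits, so the BRET signal falls. Agonist mode gives EC50 and Emax. Antagonist mode gives IC50 for inhibition of a reference agonist, and pA2 from Schild analysis. Values are mean ± SEM, n ≥ 3.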

In assay [4] the target is T1, hDOR. The assay can be described thus: G protein BRET functional assay at hDOR. Type of assay: cell-based. The settings on record: for agonist activity: concentrations up to 100 µM; for IC50: read-out: IC50 ± SEM (antagonist activity), inhibition of a reference agonist. In short, it runs like this: as §1
For assay [5], the target named is T3, hMOR (Homo sapiens, UniProt P35372). Description: Radioligand binding at hMOR. The settings on record: read-out: Ki ± SEM, n ≥ 3.
T3 sequence (P35372 whole entry): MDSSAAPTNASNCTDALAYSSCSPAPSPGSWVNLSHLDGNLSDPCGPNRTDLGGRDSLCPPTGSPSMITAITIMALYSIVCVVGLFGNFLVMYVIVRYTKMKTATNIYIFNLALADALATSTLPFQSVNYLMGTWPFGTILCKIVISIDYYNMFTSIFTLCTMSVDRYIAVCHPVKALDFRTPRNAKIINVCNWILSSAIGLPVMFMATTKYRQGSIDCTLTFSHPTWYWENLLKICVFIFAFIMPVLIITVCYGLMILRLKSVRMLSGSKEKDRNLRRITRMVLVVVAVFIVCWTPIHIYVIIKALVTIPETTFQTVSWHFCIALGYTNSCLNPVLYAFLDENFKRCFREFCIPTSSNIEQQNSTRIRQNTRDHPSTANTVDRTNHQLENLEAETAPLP
Assay [6] concerns the target T2, hKOR. Description: Radioligand binding at hKOR. The settings on record: read-out: Ki ± SEM, n ≥ 3.
For assay [7], the target named is T3, hMOR. The assay can be described thus: β-arrestin recruitment BRET assay at hMOR. It is filed as cell-based. The following applies: β-arrestin-2 BRET, in the presence of GRK2. For orientation: Arrestin recruitment assays detect the binding of arrestin to an activated receptor.
The target of a further assay is mouse MOR (mMOR) (Mus musculus, UniProt P42866). Description: G protein BRET functional assay at mouse MOR. Type of assay: cell-based.
mouse MOR (mMOR), sequence (P42866 whole entry): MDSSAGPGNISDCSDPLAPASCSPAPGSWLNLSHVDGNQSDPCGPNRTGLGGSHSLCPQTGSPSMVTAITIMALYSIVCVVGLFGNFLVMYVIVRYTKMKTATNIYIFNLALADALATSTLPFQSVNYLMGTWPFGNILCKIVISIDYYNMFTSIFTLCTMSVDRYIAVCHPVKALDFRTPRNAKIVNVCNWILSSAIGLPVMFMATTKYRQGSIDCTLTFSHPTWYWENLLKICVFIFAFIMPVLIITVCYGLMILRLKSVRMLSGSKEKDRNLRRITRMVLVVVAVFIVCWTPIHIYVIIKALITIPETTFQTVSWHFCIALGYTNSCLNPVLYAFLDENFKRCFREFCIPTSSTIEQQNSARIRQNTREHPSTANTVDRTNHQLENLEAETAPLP

T2 sequence (P41145 whole entry, the tested form may be a part): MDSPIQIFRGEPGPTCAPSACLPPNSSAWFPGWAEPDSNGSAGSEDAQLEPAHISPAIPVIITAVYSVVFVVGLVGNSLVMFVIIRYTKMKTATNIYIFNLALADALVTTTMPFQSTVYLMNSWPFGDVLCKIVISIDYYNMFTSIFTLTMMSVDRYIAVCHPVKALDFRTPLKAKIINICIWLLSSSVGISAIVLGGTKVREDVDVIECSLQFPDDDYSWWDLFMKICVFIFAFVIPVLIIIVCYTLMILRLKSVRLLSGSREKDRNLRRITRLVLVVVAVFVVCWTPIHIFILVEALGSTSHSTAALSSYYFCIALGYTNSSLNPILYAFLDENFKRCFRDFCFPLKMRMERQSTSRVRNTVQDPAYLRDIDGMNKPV
human mu-opioid receptor (hMOR), sequence (P35372 whole entry): as the sequence (P35372 whole entry) above
T1 sequence (P41143 whole entry, the tested form may be a part): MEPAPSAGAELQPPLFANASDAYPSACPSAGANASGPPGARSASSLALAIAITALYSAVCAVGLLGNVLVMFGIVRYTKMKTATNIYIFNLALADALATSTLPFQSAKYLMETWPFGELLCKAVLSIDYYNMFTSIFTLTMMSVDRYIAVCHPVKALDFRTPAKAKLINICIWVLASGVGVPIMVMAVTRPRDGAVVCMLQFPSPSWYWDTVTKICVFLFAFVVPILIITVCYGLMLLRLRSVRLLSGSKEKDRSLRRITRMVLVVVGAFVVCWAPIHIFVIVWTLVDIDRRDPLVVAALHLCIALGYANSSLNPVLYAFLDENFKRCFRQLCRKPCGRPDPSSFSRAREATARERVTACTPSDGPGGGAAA

For `CO/C=C(/C(=O)OC)[C@@H]1CCN2CCc3c([nH]c4cccc(OC)c34)[C@@H]2C1` [Compound 3, desethylmitragynine], in [1], the “maximal efficacy (Emax) relative to DAMGO” value is listed as 59% and the EC50 came out at 12 ± 7.6 µM.

As to `CC[C@@H]1CN2CCc3c([nH]c4cccc(OC)c34)[C@H]2C[C@@H]1/C(=C\OC)C(=O)OC` [speciociliatine], the “agonist or antagonist activity at rodent opioid receptors” value (“agonist or antagonist activity” for short) with rodent opioid receptors is “no notable agonist or antagonist activity”. Further, the inhibition constant (Ki) on hDOR [2] is over 10 µM. Further, the agonist activity entry at hKOR [3] and on hDOR [4] was “no measurable agonist activity” in each case. The concentration for half-maximal inhibition (IC50) on hKOR [3] and on hDOR [4] was over 10 µM throughout.

For the compound `CC[C@@H]1CN2CCc3c([nH]c4cccc(O)c34)[C@@H]2C[C@@H]1/C(=C\OC)C(=O)OC` [Compound 1], in assay [1], the “maximal efficacy (Emax) relative to DAMGO” value is 29% and the concentration for a half-maximal effect (EC50) was determined as 0.681 ± 0.379 µM.

With `CCC1CN2CCc3c([nH]c4cccc(OC)c34)C2CC1C(=COC)C(=O)OC` (single isomer, unassigned; (+)) [(+)-mitragynine], on hKOR [3] (G protein BRET, agonist mode), the maximal response (Emax) is listed as 31%.

With `C=C[C@H]1CN2CCc3c([nH]c4cccc(OC)c34)[C@@H]2C[C@@H]1/C(=C\OC)C(=O)OC` [paynantheine], the results for the Ki on hMOR [5] and on hDOR [2] were 410 ± 152 nM and over 10 µM, respectively. In addition, the “agonist or antagonist activity” value with rodent opioid receptors was “no notable agonist or antagonist activity”. Moreover, the agonist activity entry (in assay [1] (concentrations up to 100 µM); at hKOR [3]; on hDOR [4]) was “no measurable agonist activity” in each case. For the same compound, the IC50 in assay [1] (read-out: IC50 ± SEM (antagonist activity), inhibition of a reference agonist, n ≥ 3) came out at 2200 nM.

In the case of mitragynine, in the assay with rodent opioid receptors, the “agonist or antagonist activity” value is “no agonist activity”. Besides, the Ki at hDOR [2] is over 10 µM; on hKOR [6], 772 ± 207 nM. Further, the “pA2 determined from Schild analysis” value at hKOR [3] (competitive antagonism) was 1.4 ± 0.40 µM and 1.4 µM. For the same compound, the IC50 is 8.5 µM at hKOR [3] and over 10 µM on hDOR [4]. The “antagonist activity at hDOR” value on hDOR [4] is “very low potency”.

With `CC[C@H]1CN2CCc3c([nH]c4cccc(OC)c34)[C@@H]2C[C@@H]1/C(=C\OC)C(=O)OC` [speciogynine], the “agonist or antagonist activity” value in the assay with rodent opioid receptors is reported as “no notable agonist or antagonist activity”. At hDOR [2], the inhibitory constant (Ki) is over 10 µM. For the same compound, the agonist activity result on hKOR [3] and at hDOR [4] was “no measurable agonist activity” throughout. For the same compound, the IC50 on hKOR [3] and at hDOR [4] was over 10 µM each time.

Turning to `CC[C@@H]1CN2CC[C@@]3(O)C(=Nc4cccc(OC)c43)[C@@H]2C[C@@H]1/C(=C\OC)C(=O)OC` [Compound 7-OH, 7-hydroxymitragynine], the β-arrestin recruitment result on hMOR [7] is reported as “no measurable β-arrestin binding”. Moreover, the Ki on hDOR [2] is 0.219 ± 0.041 µM. In addition, at hKOR [3] (competitive antagonism), the “pA2 (Schild analysis)” value is 490 ± 131 nM and the “pA2 determined from Schild analysis” value is reported as 0.49 µM. In addition, on hKOR [3], the IC50 stood at 7.9 µM. The “agonist activity at mMOR” value on mouse MOR (mMOR) is on record as “retains its agonist activity”. Moreover, the IC50 on hDOR [4] is over 10 µM.

Usually EC50 stands for the concentration at which the effect is half-maximal. One may read the Ki as the dissociation constant of the complex between target and ligand, obtained from inhibition or displacement. The term IC50 denotes the concentration that inhibits the measured activity by half. A word on the Emax: it is the maximal effect, on the per cent scale that the assay sets.

Values taken from article PMC5189718 (Journal of the American Chemical Society, 2016).
